Experimental data as given in ChEMBL document CHEMBL1629581, “Diverse cytomegalovirus UL27 mutations adapt to loss of viral UL97 kinase activity under maribavir” (Antimicrob Agents Chemother, 2009).
Activity calls are given as the source filed them. The rule behind the calls is not given here.

How the values were obtained:
[1] = test system: Human betaherpesvirus 5; assay: Antiviral activity against Human cytomegalovirus T3019 expressing UL27 kinase with 218delC mutant gene by SEAP yield reduction assay; format: functional, organism-based; details: Human betaherpesvirus 5, T3019
In short: (§1)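 Cell-free virus was put on 6-day-old human embryonic lung fibroblast monolayers at MOI 0.01 to 0.02 and cultured 6 days across a maribavir range (six wells per assay). Supernatant SEAP was read by chemiluminescent substrate, and EC50 was derived by curve fitting. Values are the mean and standard error of at least 12 replicates over at least four dates. T2211 was run alongside on every date.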

[2] = test system: Human betaherpesvirus 5; assay: Antiviral activity against 0.01 to 0.02 MOI of Human cytomegalovirus T2867 expressing UL27 kinase with A269T mutant gene assessed as growth inhibition at day 6 by SEAP yield reduction assay relative to control; format: functional, organism-based
[3] = test system: Human betaherpesvirus 5; assay: Ratio of EC50 for Human cytomegalovirus T3037 expressing UL27 kinase with L426F mutant gene to EC50 for Human cytomegalovirus T2211 expressing wild type UL27 gene; format: functional
In short: (§2)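 Each strain's maribavir EC50 comes from a 6-day SEAP yield reduction in human embryonic lung fibroblasts at MOI 0.01 to 0.02, fitted from supernatant chemiluminescence over at least 12 replicates on at least four dates. It is expressed relative to the EC50 of baseline strain T2211 assayed simultaneously on the same setup dates.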

[4] = test system: Human betaherpesvirus 5; assay: Antiviral activity against Human cytomegalovirus T2899 expressing wild type UL27 kinase with N289D, D298G, N300G, P307L,V310A, D351N, I367V mutant gene by SEAP yield reduction assay; format: functional, organism-based; details: Human betaherpesvirus 5, T2899; in short: as §1
[5] = test system: Human betaherpesvirus 5; assay: Antiviral activity against 0.01 to 0.02 MOI of Human cytomegalovirus T2266 harboring UL97 deletion of 537 through the end mutant gene assessed as growth inhibition at day 6 by SEAP yield reduction assay relative to control; format: functional, organism-based
[6] = test system: Human betaherpesvirus 5; assay: Antiviral activity against Human cytomegalovirus T3037 expressing UL27 kinase with L426F mutant gene by SEAP yield reduction assay; format: functional, organism-based; details: Human betaherpesvirus 5, T3037; in short: as §1
[7] = test system: Human betaherpesvirus 5; assay: Ratio of EC50 for Human cytomegalovirus T2981 expressing UL27 kinase with W153R mutant gene to EC50 for Human cytomegalovirus T2211 expressing wild type UL27 gene; format: functional; in short: as §2
[8] = test system: Human betaherpesvirus 5; assay: Ratio of EC50 for Human cytomegalovirus T2890 expressing UL97 kinase with V353A mutant gene to EC50 for Human cytomegalovirus T2211 expressing wild type UL27 gene; format: functional; in short: as §2
[9] = test system: Human betaherpesvirus 5; assay: Ratio of EC50 for Human cytomegalovirus T2931 expressing UL27 kinase 301 to 311 deletion with frame shift mutation at 311 codon to EC50 for Human cytomegalovirus T2211 expressing wild type UL27 gene; format: functional; in short: as §2
[10] = test system: Human betaherpesvirus 5; assay: Antiviral activity against Human cytomegalovirus clinical isolate C076 harboring UL97 V353A mutant gene with UL27 del 301 to 311 codon by SEAP yield reduction assay relative to wild type; format: functional
[11] = test system: Human betaherpesvirus 5; assay: Antiviral activity against Human cytomegalovirus T2981 expressing UL27 kinase with W153R mutant gene by SEAP yield reduction assay; format: functional, organism-based; details: Human betaherpesvirus 5, T2981; in short: as §1
[12] = test system: Human betaherpesvirus 5; assay: Antiviral activity against 0.01 to 0.02 MOI of Human cytomegalovirus T2898 expressing UL27 kinase with W362stop gene N289D, D298G, N300G, P307L, V310A, D351N, I367V mutant gene assessed as growth inhibition at day 6 by SEAP yield reduction assay relative to control; format: functional, organism-based
[13] = test system: Human betaherpesvirus 5; assay: Ratio of EC50 for Human cytomegalovirus T3053 expressing UL27 kinase with V353E mutant gene to EC50 for Human cytomegalovirus T2211 expressing wild type UL27 gene; format: functional; in short: as §2
[14] = test system: Human betaherpesvirus 5; assay: Antiviral activity against Human cytomegalovirus clinical T2294 harboring UL97 T409M mutant gene with UL27 W153R mutant gene by SEAP yield reduction assay relative to wild type; format: functional
[15] = test system: Human betaherpesvirus 5; assay: Antiviral activity against Human cytomegalovirus clinical T2294 harboring UL97 T409 mutant gene with UL27 V353E mutant gene by SEAP yield reduction assay relative to wild type; format: functional
[16] = test system: Human betaherpesvirus 5; assay: Ratio of EC50 for Human cytomegalovirus T2899 expressing wild type UL27 kinase with N289D, D298G, N300G, P307L,V310A, D351N, I367V mutant gene to EC50 for Human cytomegalovirus T2211 expressing wild type UL27 gene; format: functional; in short: as §2
[17] = test system: Human betaherpesvirus 5; assay: Ratio of EC50 for Human cytomegalovirus T3020 expressing UL27 kinase with E22stop gene to EC50 for Human cytomegalovirus T2211 expressing wild type UL27 gene; format: functional; in short: as §2
[18] = test system: Human betaherpesvirus 5; assay: Antiviral activity against Human cytomegalovirus T2931 expressing UL27 kinase 301 to 311 deletion with frame shift mutation at 311 codon by SEAP yield reduction assay; format: functional, organism-based; details: Human betaherpesvirus 5, T2931; in short: as §1
[19] = test system: Human betaherpesvirus 5; assay: Antiviral activity against Human cytomegalovirus T2211 expressing wild type UL27 kinase by SEAP yield reduction assay; format: functional, organism-based; details: Human betaherpesvirus 5, T2211; in short: as §1
[20] = test system: Human betaherpesvirus 5; assay: Antiviral activity against Human cytomegalovirus T3020 expressing UL27 kinase with E22stop gene by SEAP yield reduction assay; format: functional, organism-based; details: Human betaherpesvirus 5, T3020; in short: as §1
[21] = test system: Human betaherpesvirus 5; assay: Antiviral activity against Human cytomegalovirus clinical T2294 harboring UL97 T409 mutant gene with UL27 E22stop mutant gene by SEAP yield reduction assay relative to wild type; format: functional
[22] = test system: Human betaherpesvirus 5; assay: Ratio of EC50 for Human cytomegalovirus T3019 expressing UL27 kinase with 218delC mutant gene to EC50 for Human cytomegalovirus T2211 expressing wild type UL27 gene; format: functional; in short: as §2
[23] = test system: Human betaherpesvirus 5; assay: Ratio of EC50 for Human cytomegalovirus T2898 expressing UL27 kinase with W362stop gene N289D, D298G, N300G, P307L, V310A, D351N, I367V mutant gene to EC50 for Human cytomegalovirus T2211 expressing wild type UL27 gene; format: functional; in short: as §2
[24] = test system: Human betaherpesvirus 5; assay: Antiviral activity against Human cytomegalovirus T2898 expressing UL27 kinase with W362stop gene N289D, D298G, N300G, P307L, V310A, D351N, I367V mutant gene by SEAP yield reduction assay; format: functional, organism-based; details: Human betaherpesvirus 5, T2898; in short: as §1
[25] = test system: Human betaherpesvirus 5; assay: Antiviral activity against Human cytomegalovirus T2767 expressing UL27 kinase with L193Fmutant gene by SEAP yield reduction assay; format: functional, organism-based; details: Human betaherpesvirus 5, T2767; in short: as §1
[26] = test system: Human betaherpesvirus 5; assay: Antiviral activity against Human cytomegalovirus T3053 expressing UL27 kinase with V353E mutant gene by SEAP yield reduction assay; format: functional, organism-based; details: Human betaherpesvirus 5, T3053; in short: as §1
[27] = test system: Human betaherpesvirus 5; assay: Ratio of EC50 for Human cytomegalovirus T2767 expressing UL27 kinase with L193Fmutant gene to EC50 for Human cytomegalovirus T2211 expressing wild type UL27 gene; format: functional; in short: as §2
[28] = test system: Human betaherpesvirus 5; assay: Antiviral activity against Human cytomegalovirus T2890 expressing UL97 kinase with V353A mutant gene by SEAP yield reduction assay; format: functional, organism-based; details: Human betaherpesvirus 5, T2890; in short: as §1
[29] = test system: Human betaherpesvirus 5; assay: Ratio of EC50 for Human cytomegalovirus T2867 expressing UL27 kinase with A269T mutant gene to EC50 for Human cytomegalovirus T2211 expressing wild type UL27 gene; format: functional; in short: as §2
[30] = test system: Human betaherpesvirus 5; assay: Antiviral activity against 0.01 to 0.02 MOI of Human cytomegalovirus T2931 expressing UL27 kinase 301 to 311 deletion with frame shift mutation at 311 codon assessed as growth inhibition at day 6 by SEAP yield reduction assay relative to control; format: functional, organism-based
[31] = test system: Human betaherpesvirus 5; assay: Antiviral activity against Human cytomegalovirus T2867 expressing UL27 kinase with A269T mutant gene by SEAP yield reduction assay; format: functional, organism-based; details: Human betaherpesvirus 5, T2867; in short: as §1
[32] = test system: Human betaherpesvirus 5; assay: Antiviral activity against 0.01 to 0.02 MOI of Human cytomegalovirus T2899 expressing wild type UL97 kinase with N289D, D298G, N300G, P307L,V310A, D351N, I367V mutant gene assessed as growth inhibition at day 6 by SEAP yield reduction assay relative to control; format: functional, organism-based

## CC(C)Nc1nc2cc(Cl)c(Cl)cc2n1[C@H]1O[C@@H](CO)[C@H](O)[C@@H]1O [MARIBAVIR]
[1]
  EC50: 230 nM
[2]
  inhibition: Active
[3]
  Ratio EC50: 2.2
[4]
  EC50: 84 nM
[5]
  inhibition: Active
[6]
  EC50: 210 nM
[7]
  Ratio EC50: 1.7
[8]
  Ratio EC50: 16
[9]
  Ratio EC50: 3.1
[10]
  fold change (FC): 15
[11]
  EC50: 160 nM
[12]
  inhibition: Active
[13]
  Ratio EC50: 2.1
[14]
  fold change (FC): 15
[15]
  fold change (FC): 15
[16]
  Ratio EC50: 0.9
[17]
  Ratio EC50: 2
[18]
  EC50: 290 nM
[19]
  EC50: 95 nM
[20]
  EC50: 190 nM
[21]
  fold change (FC): 15
[22]
  Ratio EC50: 2.5
[23]
  Ratio EC50: 2.2
[24]
  EC50: 210 nM
[25]
  EC50: 240 nM
[26]
  EC50: 200 nM
[27]
  Ratio EC50: 2.6
[28]
  EC50: 1480 nM
[29]
  Ratio EC50: 2
[30]
  inhibition: Active
[31]
  EC50: 190 nM
[32]
  inhibition: Active
